Assay outcomes (PubChem BioAssay)
NPY1 pot ag = NPY-Y1 receptor potentiators or agonists, primary screen, cell-based; NPY-Y1 expressing cells, potentiator/agonist activation; activation, % at 3.6 µM; 0.37% of 220,000 active; AID 1304, 2008; in the data active = activation above about 33%, passing the limit was not always enough;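 note: cells stimulated with NPY at EC10 then isoproterenol at EC100; 0% = low agonist plus stimulus and 100% = saturating agonist plus stimulus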
S1P4 agonist = S1P4 receptor agonists, primary screen, cell-based. activation, % at 4.98 µM. AID 1509, 2009. 0.35% of 220,000 active. S1P4-expressing cell line, agonist reporter assay. Sphingosine 1-phosphate receptor 4 (Homo sapiens), O95977; in the data active = activation above about 11%;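 note: 0% = DMSO vehicle and 100% = reference agonist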
Target sequence (O95977 whole entry, looked up): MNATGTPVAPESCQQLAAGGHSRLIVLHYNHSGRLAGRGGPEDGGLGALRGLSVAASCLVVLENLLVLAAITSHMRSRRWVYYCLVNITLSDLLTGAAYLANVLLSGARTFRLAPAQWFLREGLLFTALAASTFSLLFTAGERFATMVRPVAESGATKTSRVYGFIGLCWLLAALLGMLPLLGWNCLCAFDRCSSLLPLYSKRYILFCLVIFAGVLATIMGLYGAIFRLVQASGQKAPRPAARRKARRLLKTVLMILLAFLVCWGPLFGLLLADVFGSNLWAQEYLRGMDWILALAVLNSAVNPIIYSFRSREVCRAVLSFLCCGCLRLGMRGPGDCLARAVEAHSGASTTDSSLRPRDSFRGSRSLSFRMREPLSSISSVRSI
S1P4 antagonist = S1P4 receptor antagonists, primary screen, cell-based | S1P4-expressing cells, antagonist mode, reporter read-out | inhibition, % at 4.98 µM | 0.26% of 220,000 active | AID 1510, 2009; in the data active = inhibition above about 29%;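 note: 0% = wells stimulated with agonist and 100% = vehicle wells without agonist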
NPY-Y1 antag = NPY-Y1 receptor antagonists, primary screen, cell-based; inhibition, % at 3.6 µM; 1% of 200,000 active; Neuropeptide Y receptor type 1 (Homo sapiens), P25929; HEK293-CNG Y1 cells, membrane potential fluorescence; NPY at EC95, then isoproterenol;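 active = inhibition above the campaign mean inhibition of all tested compounds plus 3 SD, cut at about 20% in these data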;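 note: 0% = DMSO wells given NPY plus isoproterenol and 100% = isoproterenol alone without NPY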
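Benchmarks – high control isoproterenol alone, low control NPY with isoproterenol · Material – HEK293 Y1/CNG channel cell line · Times – dye 3 h, compound 60 min room temperature, stimulation 45 min · Probe or stimulus – NPY (25 nM), isoproterenol (1 µM), Ro 20-1724 (25 µM) · Evaluation – % inhibition of NPY effect · Signal – fluorescence, membrane potential probe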
NPY2 pot ag = NPY-Y2 potentiators or agonists, primary screen, cell-based; Neuropeptide Y receptor type 2 (Homo sapiens), P49146; cells expressing NPY-Y2, potentiator/agonist read-out; activation, % at 3.6 µM; 0.45% of 220,000 active; in the data active = activation above about 27%;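 note: cells stimulated with NPY near EC25 plus isoproterenol at EC100; 0% = vehicle plus submaximal agonist and 100% = vehicle plus saturating agonist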
NPY-Y2 antag = NPY-Y2 receptor antagonists, primary screen, cell-based; Neuropeptide Y receptor type 2 (Homo sapiens), P49146; NPY-Y2 expressing cells, antagonist mode; inhibition, % at 2.7 µM; 0.99% of 140,000 active; AID 793, 2007;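 note: 0% = vehicle with agonist challenge and 100% = reference antagonist with challenge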
NPY-Y1 ant conf = NPY-Y1 receptor antagonists, retest of hits, confirmation, HEK293-CNG cells, membrane potential fluorescence, triplicate; shares compounds with NPY-Y1 antag; cAMP; NPY challenge against isoproterenol-raised cAMP; inhibition, % at 3.6 µM; 21% of 1,200 active; in the data active = inhibition above about 20%;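 note: 0% = vehicle with agonist plus stimulus and 100% = stimulus alone without agonist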
NPY2 antag ctr = NPY-Y2 receptor antagonists, selectivity check, confirmation, counter-screen for NPY-Y1 antagonist project, HEK293-CNG cells, membrane potential fluorescence, triplicate | 28% of 1,200 active | shares compounds with NPY-Y1 antag | inhibition, % at 3.6 µM | antagonism; cells given NPY, then isoproterenol;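 note: 0% = DMSO with agonist challenge and 100% = reference antagonist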
Numbers without * were called inactive. Compounds with a hit are over-represented: about 2.4% of the library has one in this group of screens. Cut-off read from the data, not from the text of the source, unless noted: active = inhibition above about 17%; inactive = the rest.

Results for CCCNNC(=O)C(O)(c1cccc(C)c1)c1cccc(C)c1 ?
NPY1 pot ag: -11.0; S1P4 agonist: 0.1; S1P4 antagonist: -23.0; NPY-Y1 antag: 25.7*; NPY2 pot ag: -1.2; NPY-Y2 antag: 10.1; NPY-Y1 ant conf: 2.2; NPY2 antag ctr: 7.3

How did Clc1ccc(CN2C3=NCCCN3c3ccccc32)cc1 do in these assays?
NPY1 pot ag: -43.9; S1P4 agonist: 0.2; S1P4 antagonist: 8.4; NPY-Y1 antag: 9.2; NPY2 pot ag: -18.5; NPY-Y2 antag: 14.3

How did N#Cc1cc(O)c(-n2nnc3ccccc32)cc1C#N do in these assays?
NPY1 pot ag: 1.2; S1P4 agonist: 3.0; S1P4 antagonist: -10.4; NPY-Y1 antag: 1.9; NPY2 pot ag: -8.5

How did Cc1nonc1OCCNCc1c(C(=O)N(C)C)nc2ccc(Cl)cn12 do in these assays?
NPY1 pot ag: -9.7; S1P4 agonist: 0.4; S1P4 antagonist: 6.6; NPY-Y1 antag: 12.7; NPY2 pot ag: -6.1

What do the screens show for `CCC(C)NC(=O)C(Sc1ccccc1)c1ccccc1` (configuration not stated)?
NPY1 pot ag: -7.3; S1P4 agonist: 0.3; S1P4 antagonist: -2.2; NPY-Y1 antag: 10.3; NPY2 pot ag: -7.3

How did C=CCNC(=S)NNC(=O)C(CCCC)CC(O)COCC(C)C (configuration not stated) do in these assays?
NPY1 pot ag: 3.4; S1P4 agonist: -0.3; S1P4 antagonist: -2.8; NPY2 pot ag: 1.8

How did Cc1ccc(NC2=C/C(=N/S(=O)(=O)c3cccs3)c3ccccc3C2=O)cc1 do in these assays?
NPY1 pot ag: -8.1; S1P4 agonist: 2.0; S1P4 antagonist: -16.8; NPY-Y1 antag: 6.5; NPY2 pot ag: -0.2; NPY-Y2 antag: -12.3

How did CCOC(=O)NNC(=O)NCCCCCCNC(=O)NNC(=O)OCC do in these assays?
NPY1 pot ag: 18.3; S1P4 agonist: -1.0; S1P4 antagonist: 12.2; NPY2 pot ag: 12.2

How did O=C(/C=C/c1cn(-c2ccccc2)nc1-c1cccnc1)NCCN1CCOCC1 do in these assays?
NPY1 pot ag: -3.0; S1P4 agonist: 1.5; S1P4 antagonist: 2.3; NPY-Y1 antag: -4.4; NPY2 pot ag: 1.4

How did CCCCCCCn1c2c(c(=N)c3c1CCC3)CCCC2 do in these assays?
NPY1 pot ag: -60.5; S1P4 agonist: -0.3; S1P4 antagonist: -17.1; NPY-Y1 antag: 79.8*; NPY2 pot ag: -36.9; NPY-Y1 ant conf: 56.8*; NPY2 antag ctr: 42.5*

Results for Cc1cccn2c(CN[C@@H]3CCCC[C@H]3c3ccccc3)c(C(=O)N3CCOCC3)nc12 ?
NPY1 pot ag: 7.9; S1P4 agonist: 0.6; S1P4 antagonist: -7.3; NPY-Y1 antag: 26.5*; NPY2 pot ag: -5.6; NPY-Y1 ant conf: 10.1; NPY2 antag ctr: 4.8

Results for COc1cnc(-c2ccccn2)nc1Oc1ccc(Cl)c2ccccc12 ?
NPY1 pot ag: -48.4; S1P4 agonist: 0.3; S1P4 antagonist: -4.5; NPY-Y1 antag: 24.8*; NPY2 pot ag: -61.2; NPY-Y2 antag: 14.6; NPY-Y1 ant conf: 14.9; NPY2 antag ctr: 22.5*

How did CCOC(=O)c1c(C)n(-c2ccc(C)cc2)c2ccc(OCC(O)CN3CCN(C)CC3)cc12 (configuration not stated) do in these assays?
NPY1 pot ag: -57.4; S1P4 agonist: -0.2; S1P4 antagonist: -19.0; NPY-Y1 antag: 47.4*; NPY2 pot ag: -46.7; NPY-Y1 ant conf: 25.4*; NPY2 antag ctr: 46.6*

How did CCN1/C(=C/C(C)=C/c2sc3ccccc3[n+]2CC)Sc2ccccc21 do in these assays?
NPY1 pot ag: -12.3; S1P4 agonist: 0.5; S1P4 antagonist: -4.9; NPY-Y1 antag: 106.5*; NPY2 pot ag: 4.2; NPY-Y1 ant conf: 79.0*; NPY2 antag ctr: 53.4*

What do the screens show for `CC(=O)c1c(OC(=O)c2ccc(C)cc2)c2ccccc2n1C`?
NPY1 pot ag: -30.1; S1P4 agonist: 3.4; S1P4 antagonist: -37.2; NPY-Y1 antag: 33.7*; NPY2 pot ag: -27.2; NPY-Y2 antag: 14.5; NPY-Y1 ant conf: 12.7; NPY2 antag ctr: 12.8

How did Cc1cccc(OCCNC(=O)c2ccc(Oc3ccc(C(F)(F)F)cc3[N+](=O)[O-])cc2)c1 do in these assays?
NPY1 pot ag: -40.6; S1P4 agonist: -0.2; S1P4 antagonist: -7.8; NPY-Y1 antag: 21.6*; NPY2 pot ag: -27.5; NPY-Y2 antag: 8.7; NPY-Y1 ant conf: 28.5*; NPY2 antag ctr: 15.0

Results for S=c1[nH]nc(-c2cccc(Br)c2)o1 ?
NPY1 pot ag: -32.2; S1P4 agonist: 0.5; S1P4 antagonist: -2.7; NPY-Y1 antag: 24.3*; NPY2 pot ag: -34.0; NPY-Y2 antag: 13.4; NPY-Y1 ant conf: 10.7; NPY2 antag ctr: 11.3

What do the screens show for `CCN(CC)S(=O)(=O)c1cccc(-c2nnc(SCCOc3ccccc3)o2)c1`?
NPY1 pot ag: -60.2; S1P4 agonist: -0.2; S1P4 antagonist: 3.9; NPY-Y1 antag: 23.8*; NPY2 pot ag: -19.9; NPY-Y2 antag: 14.8; NPY-Y1 ant conf: 12.6; NPY2 antag ctr: 10.4

How did COc1ccc(N2CCN(c3oc(-c4ccco4)nc3C#N)CC2)cc1 do in these assays?
NPY1 pot ag: -48.9; S1P4 agonist: 1.4; S1P4 antagonist: -0.3; NPY-Y1 antag: 21.8*; NPY2 pot ag: -16.4; NPY-Y2 antag: 6.7; NPY-Y1 ant conf: 5.8; NPY2 antag ctr: 6.8

Results for NCCOc1ccc(C23CC4CC(CC(C4)C2)C3)cc1 ?
NPY1 pot ag: -34.1; S1P4 agonist: 5.2; S1P4 antagonist: -19.8; NPY-Y1 antag: 22.0*; NPY2 pot ag: -14.0; NPY-Y1 ant conf: 20.5*; NPY2 antag ctr: 35.3*

Results for O=C(NCc1nc(-c2ccccc2)no1)c1ccc2c(c1)OCO2 ?
NPY1 pot ag: -34.4; S1P4 agonist: 0.5; S1P4 antagonist: -10.8; NPY-Y1 antag: 22.1*; NPY2 pot ag: -3.1; NPY-Y2 antag: 6.2; NPY-Y1 ant conf: 13.3; NPY2 antag ctr: 10.4
